Measurements taken from ChEMBL document CHEMBL4152256, “Structure-activity relationship of new antimalarial 1-aryl-3-susbtituted propanol derivatives: Synthesis, preliminary toxicity profiling, parasite life cycle stage studies, target exploration, and targeted delivery” (Eur J Med Chem, 2018).

Experiments:
[1] = system: Plasmodium falciparum; assay: Antiplasmodial activity against multidrug-resistant Plasmodium falciparum C235 after 72 hrs by MSF assay; type: functional, organism-based; settings: C235, 72 h
Outline: (§1)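 D6 and C235 strains from the Walter Reed Army Institute of Research were tested by the Malaria SYBR Green-I fluorescence assay.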

[2] = system: Plasmodium falciparum; assay: Antiplasmodial activity against Plasmodium falciparum D6 after 72 hrs by MSF assay; type: functional, organism-based; settings: D6, 72 h; outline: as §1
[3] = Cytotoxicity against human HepG2A16 cells by MTT assay; type: cell-based
Outline: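 MTT viability assay on HepG2-A16 cells, giving CC50 values.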

[4] = Selectivity index, ratio of CC50 for human HepG2A16 cells by MTT assay to IC50 for multidrug-resistant Plasmodium falciparum FCR-3; type: toxicity; settings: for selectivity ratio: HepG2A16 cells, read-out: Ratio CC50/IC50
Outline: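 HepG2-A16 human hepatoma cells were tested by MTT viability assay to give CC50. Blood-stage activity was measured against the multidrug-resistant P. falciparum FCR-3 strain by [3H]-hypoxanthine incorporation to give IC50. SI = CC50 HepG2 / FCR-3 IC50.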

[5] = Genotoxicity in Salmonella typhimurium TA1535 harboring pSK1002 assessed as survival at 1 mg/ml in absence of Sprague-Dawley rat liver S9 fraction after by SOS/umu assay relative to control; type: toxicity, organism-based; settings: salmonella enterica subsp. enterica serovar typhimurium, read-out: Survival
[6] = Genotoxicity in Salmonella typhimurium TA1535 harboring pSK1002 assessed as survival at 0.5 mg/ml in absence of Sprague-Dawley rat liver S9 fraction after by SOS/umu assay relative to control; type: toxicity, organism-based; settings: salmonella enterica subsp. enterica serovar typhimurium, read-out: Survival
[7] = Genotoxicity in Salmonella typhimurium TA1535 harboring pSK1002 assessed as umu gene induction at 0.5 mg/ml in absence of Sprague-Dawley rat liver S9 fraction after by SOS/umu assay relative to control; type: toxicity, organism-based; settings: salmonella enterica subsp. enterica serovar typhimurium, read-out: FC
[8] = Genotoxicity in Salmonella typhimurium TA1535 harboring pSK1002 assessed as survival at 0.5 mg/ml in presence of Sprague-Dawley rat liver S9 fraction after by SOS/umu assay relative to control; type: toxicity, organism-based; settings: salmonella enterica subsp. enterica serovar typhimurium, read-out: Survival
[9] = Genotoxicity in Salmonella typhimurium TA1535 harboring pSK1002 assessed as umu gene induction at 0.5 mg/ml in presence of Sprague-Dawley rat liver S9 fraction after by SOS/umu assay relative to control; type: toxicity, organism-based; settings: salmonella enterica subsp. enterica serovar typhimurium, read-out: FC
[10] = Genotoxicity in Salmonella typhimurium TA1535 harboring pSK1002 assessed as survival at 0.25 mg/ml in absence of Sprague-Dawley rat liver S9 fraction after by SOS/umu assay relative to control; type: toxicity, organism-based; settings: salmonella enterica subsp. enterica serovar typhimurium, read-out: Survival
[11] = Genotoxicity in Salmonella typhimurium TA1535 harboring pSK1002 assessed as umu gene induction at 0.25 mg/ml in absence of Sprague-Dawley rat liver S9 fraction after by SOS/umu assay relative to control; type: toxicity, organism-based; settings: salmonella enterica subsp. enterica serovar typhimurium, read-out: FC
[12] = Genotoxicity in Salmonella typhimurium TA1535 harboring pSK1002 assessed as survival at 0.25 mg/ml in presence of Sprague-Dawley rat liver S9 fraction after by SOS/umu assay relative to control; type: toxicity, organism-based; settings: salmonella enterica subsp. enterica serovar typhimurium, read-out: Survival
[13] = Genotoxicity in Salmonella typhimurium TA1535 harboring pSK1002 assessed as umu gene induction at 0.25 mg/ml in presence of Sprague-Dawley rat liver S9 fraction after by SOS/umu assay relative to control; type: toxicity, organism-based; settings: salmonella enterica subsp. enterica serovar typhimurium, read-out: FC
[14] = Genotoxicity in Salmonella typhimurium TA1535 harboring pSK1002 assessed as umu gene induction at 0.125 mg/ml in presence of Sprague-Dawley rat liver S9 fraction after by SOS/umu assay relative to control; type: toxicity, organism-based; settings: salmonella enterica subsp. enterica serovar typhimurium, read-out: FC
[15] = Genotoxicity in Salmonella typhimurium TA1535 harboring pSK1002 assessed as survival at 0.063 mg/ml in absence of Sprague-Dawley rat liver S9 fraction after by SOS/umu assay relative to control; type: toxicity, organism-based; settings: salmonella enterica subsp. enterica serovar typhimurium, read-out: Survival
[16] = Genotoxicity in Salmonella typhimurium TA1535 harboring pSK1002 assessed as survival at 0.031 mg/ml in absence of Sprague-Dawley rat liver S9 fraction after by SOS/umu assay relative to control; type: toxicity, organism-based; settings: salmonella enterica subsp. enterica serovar typhimurium, read-out: Survival
[17] = Genotoxicity in Salmonella typhimurium TA1535 harboring pSK1002 assessed as umu gene induction at 0.031 mg/ml in absence of Sprague-Dawley rat liver S9 fraction after by SOS/umu assay relative to control; type: toxicity, organism-based; settings: salmonella enterica subsp. enterica serovar typhimurium, read-out: FC
[18] = system: Plasmodium berghei; assay: Antiplasmodial activity against Plasmodium berghei ANKA infected in mouse assessed as mouse survival time at 50 mg/kg/day, po for 4 consecutive days starting from 2 hrs post infection by MSF assay; type: functional
Outline: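 Swiss male mice (20 ± 2 g) infected i.p. with 10^7 P. berghei ANKA parasitized cells in 0.1 mL 0.9% saline (day 0). Oral dosing began 2 h post-infection and continued daily on days 0–3, five mice per batch. Test drugs were given at 50 mg/kg/day in water:DMSO and chloroquine diphosphate at 3 mg/kg/day; a vehicle control was included. Survival was checked daily, and parasitemia was read on day 4 by modified MSF assay.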

[19] = system: Plasmodium berghei; assay: Antiplasmodial activity against GFP-fused Plasmodium berghei sporozoites infected in human HepG2A16 cells treated simultaneously with infection by fluorescence microscopic analysis; type: functional, organism-based
Outline: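 HepG2-A16 cells (3 × 10^4/well, collagen-coated) infected with PbGFP sporozoites (5 × 10^3 to 1 × 10^4/well) and treated at the same time. Top concentration 10 µg/mL in DMEM, seven serial dilutions. Medium and compound renewed at 3 h and every 24 h. After 40 h at 37 °C: methanol fixation, anti-Plasmodium Hsp70 immunolabeling, Alexa 594 secondary, DAPI; high-content imaging.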

[20] = Solubility of the compound in DSPC:cholesterol:DSPE-PEG2000-Mal:DOPE-Rho lipid mixture at 250 uM; type: physicochemical
Outline: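 Compound added at 250 µM drug to the initial liposome lipid mixture (10 mM total lipid); precipitation and UV-visible absorbance above 300 nm assessed after encapsulation, removal of unencapsulated material and extraction with 1% w/v SDS in RPMI-A.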

[21] = system: Plasmodium berghei; assay: Antiplasmodial activity against Plasmodium berghei ANKA infected in mouse assessed as inhibition of parasitemia at 50 mg/kg/day, po for 4 consecutive days starting from 2 hrs post infection by MSF assay relative to control; type: functional
Outline: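 Swiss male mice (20 ± 2 g) infected ip with 10^7 P. berghei ANKA parasitized cells (day 0). Five per group dosed orally 2 h after infection and daily on days 0–3. Test compounds at 50 mg/kg/day in water:DMSO; chloroquine diphosphate at 3 mg/kg/day; vehicle controls. Parasitemia measured on day 4 by MSF assay; survival checked daily.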

| Compound | IC50 [1] | IC50 [2] | viability at 1 mg/ml [5] | viability at 0.5 mg/ml [6] | fold induction at 0.5 mg/ml [7] | viability at 0.5 mg/ml [8] | fold induction at 0.5 mg/ml [9] | viability at 0.25 mg/ml [10] | fold induction at 0.25 mg/ml [11] | viability at 0.25 mg/ml [12] | fold induction at 0.25 mg/ml [13] | fold induction at 0.125 mg/ml [14] | viability at 0.063 mg/ml [15] | viability at 0.031 mg/ml [16] | fold induction at 0.031 mg/ml [17] | MSD [18] | solubility [20] | CC50 ([3]; HepG2A16 cells) | selectivity ratio [4] | other results |
| --- | --- | --- | --- | --- | --- | --- | --- | --- | --- | --- | --- | --- | --- | --- | --- | --- | --- | --- | --- | --- |
| OC(CCN1CCN(c2ccccc2C(F)(F)F)CC1)c1ccc(F)c2ccccc12 (stereo in doubt; 55) | 0.14 µM | 0.1 µM | 229% | 175% | 0.7 | 168% | 0.4 | 207% | 0.1 | 95.4% | 0.7 | 0.7 | 138% | 127% | 0.4 | 8 days | Insoluble | – | – | CC50 [3]: 27.5 µM; Ratio CC50/IC50 [4]: 183; IC50 [19]: Not Active |
| OC(CCN1CCN(c2ccccc2C(F)(F)F)CC1)c1ccc(F)cc1 (stereo unspecified) | – | – | 244% | 129% | 0.2 | 37.2% | 1.2 | 70.1% | 0.5 | 24.6% | 1.3 | 1.9 | 28.6% | 95.5% | 0.8 | – | Insoluble | 1.35 µM | 1 | – |
| COc1ccccc1C1=CCN(CCC(O)c2ccc(F)cc2)CC1 (stereo unspecified) | 3.69 µM | 3.73 µM | 82.3% | 19.4% | 2.3 | 82.1% | 1.3 | 92.3% | 1.3 | 73% | 1.1 | 1 | 101% | 114% | 1 | 6 days | Insoluble | 67 µM | 51 | inhibition in vivo at 50 mg/kg/day [21]: ≤ 50% |
